Measured values collected from several papers.
Protocols differ between the studies behind these lines.
Mode: inhibitor
Dihydroorotate dehydrogenase, mitochondrial, putative: Dihydroorotate dehydrogenase, mitochondrial, putative (Plasmodium vivax, UniProt A5K1N1)
HDAC6: Protein deacetylase HDAC6 (HDAC6, Homo sapiens, UniProt Q9UBN7)
KCNH2: Voltage-gated inwardly rectifying potassium channel KCNH2 (KCNH2, Homo sapiens, UniProt Q12809)

SMILES	target	test	conditions	IC50 [nM]
CCn1cnc2c([C@@](O)(CC)c3ccc(C(F)(F)F)nc3)n(C)nc2c1=O	Dihydroorotate dehydrogenase, mitochondrial, putative	enzyme activity, absorbance		26
O=C(NO)c1cccc(OS(=O)(=O)Oc2ccc(C(F)(F)F)cc2)c1	HDAC6	enzyme activity, fluorescence		842
CC[C@@](N)(c1cnc(C(F)(F)F)c(Cl)c1)c1c2ncn(C3CC3)c(=O)c2nn1C	Dihydroorotate dehydrogenase, mitochondrial, putative	enzyme activity, absorbance		40
COc1cc2c(cc1OC)CC(=O)N(CCCN(C)C[C@H]1Cc3cc(OC)c(OC)cc31)CC2	Potassium/sodium hyperpolarization-activated cyclic nucleotide-gated channel 1 (Homo sapiens, UniProt O60741)	ion current		5400
Cn1nc2c(=O)n(C3CC3)ccc2c1[C@](O)(c1cnc(C(F)(F)F)c(Cl)c1)C(F)(F)F	Dihydroorotate dehydrogenase, mitochondrial, putative	enzyme activity, absorbance		19
O=C(NO)c1cc(F)cc(OS(=O)(=O)Oc2ccccc2)c1	HDAC6	enzyme activity, fluorescence		77
CCn1ncc2c([C@](O)(c3ccc(C(F)(F)F)c(Cl)c3)C3CC3)n(C)nc2c1=O	Dihydroorotate dehydrogenase, mitochondrial, putative	enzyme activity, absorbance		5
Cc1cc(C(C)(C)C)ccc1OS(=O)(=O)Oc1cc(F)cc(C(=O)NO)c1	HDAC6	enzyme activity, fluorescence		3210
Cc1c(C(=O)OC2CC2)nn(C)c1Cc1ccc(C(F)(F)F)nc1	Dihydroorotate dehydrogenase, mitochondrial, putative	enzyme activity, absorbance		16
CN(C)C(=O)CN1CCN(c2cnc3c(cc(C(=O)NCc4ccc(Cl)cc4)c(=O)n3CC(=O)N3CC(C)(F)C3)n2)C1=O	KCNH2	ion current, patch clamp		> 40000
Cn1nc2c(=O)n(C3CC3)cnc2c1[C@](O)(c1cnc(C(F)(F)F)c(Cl)c1)C(F)(F)F	Dihydroorotate dehydrogenase, mitochondrial, putative	enzyme activity, absorbance		23
COc1ccc(C[C@H]2COC(=O)[C@@H]2Cc2ccc(OCC(=O)Nc3ccc(C(=O)Nc4ccccc4N)cc3)c(OC)c2)cc1OC	HDAC6	enzyme activity		> 10000
COc1cnc2c(cc(C(=O)NCc3ccc(Cl)cc3)c(=O)n2CC(=O)N2CC(C)(F)C2)n1	KCNH2	ion current, patch clamp		2910
COc1cccc(OS(=O)(=O)Oc2cccc(C(=O)NO)c2)c1	HDAC6	enzyme activity, fluorescence		92
COc1ccc2c(C(=S)N(C)CC(=O)O)cccc2c1C(F)(F)F	Aldo-keto reductase family 1 member B10 (AKR1B10, Homo sapiens, UniProt O60218, K125R)	enzyme activity		124
CC1(F)CN(C(=O)Cn2c(=O)c(C(=O)NCc3ccc(Cl)cc3)cc3nc(N4CCOC4=O)cnc32)C1	KCNH2	ion current, patch clamp		5620
CN(C)C(=O)c1cc2cnc(Nc3ccc(N4CCNCC4)cn3)nc2n1C1CCCC1	3',5'-cyclic-AMP phosphodiesterase 4D (PDE4D, Homo sapiens, UniProt Q08499)	enzyme activity, TR-FRET		> 10000
O=C(NO)c1cncc(OS(=O)(=O)Oc2ccc(C(F)(F)F)cc2)c1	HDAC6	enzyme activity, fluorescence		147
O=c1oc(-c2cccnc2)nc2ccccc12	Prothrombin (F2, Homo sapiens, UniProt P00734)	enzyme activity, absorbance	pH 7.4	~970
